Experimental findings from PMC6294321 (Molecular cell, 2018) are described below.

In assay [1] the target is T1, GST-tagged KLHDC2 (kelch repeat domain, WT) (Homo sapiens, UniProt Q9Y2U9).
T1 sequence (Q9Y2U9 1-362): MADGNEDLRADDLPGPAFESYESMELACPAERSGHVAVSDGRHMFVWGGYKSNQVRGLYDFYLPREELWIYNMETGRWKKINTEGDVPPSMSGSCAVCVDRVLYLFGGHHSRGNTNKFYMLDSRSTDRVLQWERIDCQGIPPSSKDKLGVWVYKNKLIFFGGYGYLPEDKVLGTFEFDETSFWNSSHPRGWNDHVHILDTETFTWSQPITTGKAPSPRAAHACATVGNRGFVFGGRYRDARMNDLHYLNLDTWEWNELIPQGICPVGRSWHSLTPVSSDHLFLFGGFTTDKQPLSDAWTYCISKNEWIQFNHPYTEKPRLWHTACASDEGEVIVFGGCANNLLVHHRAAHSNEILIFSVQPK
Kind of assay: AlphaScreen competition assay, wild type KLHDC2. As to conditions: USP1 vs SelK 8 aa peptide. Format: binding. In a few lines:
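Human KLHDC2 kelch domain (aa 1–362), GST-tagged, was expressed in baculovirus-infected Hi5 cells. It was purified by glutathione agarose, Q Sepharose and Superdex-200. The assay used 0.12 nM protein on anti-GST acceptor beads and 1.7 nM biotinylated 12 aa SelK peptide on streptavidin donor beads, 5 μg/ml beads. Buffer: HEPES pH 7.5, NaCl, TCEP, Tween-20, BSA. Competitor peptides ran 2 nM–3 mM, in triplicate; IC50 by non-linear fitting.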

For assay [2], the target named is GST-KLHDC2 (kelch repeat domain, amino acid 1-362) (human) (UniProt Q9Y2U9). Kind of assay: AlphaScreen or HTRF. A general note: Alpha assays give light when donor and acceptor beads are brought close together.
The target in assay [3] is GST-KLHDC2 R241K (kelch repeat domain) (human) (UniProt Q9Y2U9). Kind of assay: AlphaScreen or HTRF.
Assay [4] has as its target T2, GST-KLHDC2 (kelch repeat domain, amino acid 1-362) (human, UniProt Q9Y2U9 1-362).
T2 sequence (looked up): T1 sequence (Q9Y2U9 1-362)
Nature of the assay: AlphaScreen or HTRF.

Assay [5] addresses T2, GST-KLHDC2 (kelch repeat domain, amino …). Nature of the assay: BLI. Background: BLI is a label-free optical method that tracks binding on a fibre tip over time.
Assay [6] concerns the target T3, GST-KLHDC2 R241K (kelch repeat domain) (human, UniProt Q9Y2U9 1-362, R241K).
T3 sequence (looked up): T1 sequence (Q9Y2U9 1-362) with R241K
Kind of assay: AlphaScreen or HTRF.

Changes are numbered by the printed parent chain. Where no end group is shown, it is not given here.

As to EAIGLLGG-OH [USP1-NTD degron peptide], in assay [1], the “fold lower potency/affinity vs SelK” value is given as “about 7 fold”.

In general, Kd refers to the concentration at which binding is half-saturated. Consider “diglycine (2 aa SelK degron peptide, label-free)”, for which the dissociation constant (Kd) in assay [2] came to 360000 nM. As usually defined, the IC50 is the midpoint of a concentration-inhibition curve. Read a low IC50 as higher potency. As to 8 aa USP1-NTD C-end degron peptide, the IC50 in assay [2] was 69.5 nM; in assay [3], 62600 nM.

With PPMAGG (peptide, UniProt Q9Y6D0 86-91, looked up) [6 aa SelK degron peptide (label-free)], the binding result in assay [4] was “binds”. Take LRGPSPPPMAGG (peptide, UniProt Q9Y6D0 80-91, looked up, also: biotin, position not given here) [biotinylated 12 aa SelK degron peptide]: the Kd in assay [5] was around 4 nM. On to LRGPSPPPMAGG (peptide, UniProt Q9Y6D0 80-91, looked up) [12 aa SelK degron peptide (label-free)], for which, in assay [4], the IC50 was around 3 nM. Consider SPPPMAGG (peptide, UniProt Q9Y6D0 84-91, looked up) [8 aa SelK C-end degron peptide (label-free, wild type)], for which, in assay [6], the concentration for half-maximal inhibition (IC50) worked out at 5900 nM. As to SPPPMAGG-NH2 (peptide, UniProt Q9Y6D0 84-91, looked up) [8 aa SelK degron peptide, C-terminally amidated], in assay [4], the “fold decrease in affinity against the unmodified 8 aa peptide” value is around 1000 fold.
